ChEMBL document CHEMBL4392823, “Potassium channel blocking 1,2-bis(aryl)ethane-1,2-diamines active as antiarrhythmic agents” (Bioorg Med Chem Lett, 2019)

What was measured:
[1] = Drug excretion in dog urine; format: ADME, Canis lupus familiaris; settings: read-out: Drug excretion
[2] = target: T1, Potassium voltage-gated channel subfamily A member 5 (Homo sapiens, UniProt P22460); assay: Inhibition of recombinant human Kv1.5 expressed in CHO cells by IonWork high-throughput electrophysiology assay; format: cell-based
How it was run: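 Kv1.5 current recorded in CHO cells by IonWorks HT automated electrophysiology. IC50 is the average of 2 measurements unless n=1 is noted.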

[3] = Renal clearance in dog; format: ADME, Canis lupus familiaris; settings: in vivo
[4] = Plasma clearance in dog; format: ADME, Canis lupus familiaris
[5] = target: T1, Potassium voltage-gated channel subfamily A member 5; assay: Inhibition of Kv1.5 in human atrial myocytes assessed as blockade of Ikur current; format: cell-based
[6] = target: Potassium voltage-gated channel subfamily E member 1 (Homo sapiens, UniProt P15382); assay: Inhibition of IKs (unknown origin)
[7] = species on record: Canis familiaris; assay: Antiarrhythmic activity in rapid atrial pacing dog model of atrial fibrillation assessed as unbound plasma concentration required to convert atrial fibrillation to sinus rhythm; format: functional, Canis lupus familiaris
How it was run: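 Rapid atrial pacing dog model of AF (n=12). Read-out was conversion of AF to sinus rhythm, with the unbound plasma concentration at conversion reported as mean ± spread.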

[8] = target: T2, G protein-activated inward rectifier potassium channel 1 (Homo sapiens, UniProt P48549); assay: Inhibition of Kir3.1 (unknown origin)
T2 sequence (P48549 whole entry): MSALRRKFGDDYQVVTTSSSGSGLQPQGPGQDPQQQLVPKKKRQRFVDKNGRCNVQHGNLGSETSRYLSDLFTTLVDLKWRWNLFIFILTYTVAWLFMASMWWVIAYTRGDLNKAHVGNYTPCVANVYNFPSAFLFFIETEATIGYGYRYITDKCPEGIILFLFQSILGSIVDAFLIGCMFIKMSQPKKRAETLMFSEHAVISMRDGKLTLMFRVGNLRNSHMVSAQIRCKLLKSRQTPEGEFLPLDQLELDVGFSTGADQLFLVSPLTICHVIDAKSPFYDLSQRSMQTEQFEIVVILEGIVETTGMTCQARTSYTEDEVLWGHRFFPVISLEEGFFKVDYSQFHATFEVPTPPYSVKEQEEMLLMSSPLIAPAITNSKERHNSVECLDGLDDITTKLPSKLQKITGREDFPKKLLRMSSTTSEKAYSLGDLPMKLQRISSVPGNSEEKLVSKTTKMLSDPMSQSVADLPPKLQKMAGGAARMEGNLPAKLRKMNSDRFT

[9] = Free drug level in rat brain at 2 umol/kg/hr administered for 4 hrs; format: ADME, tissue-based; settings: in vivo
How it was run: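 Rats received a continuous intravenous infusion at 2 μmol/kg/h for 4 h. Total brain and plasma concentrations were measured at steady state. Free levels were calculated from measured unbound fractions in brain and plasma, and free brain exposure was expressed relative to free plasma exposure.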

[10] = target: Voltage-dependent L-type calcium channel subunit alpha-1C (Homo sapiens, UniProt Q13936); assay: Inhibition of CaV1.2 (unknown origin)
[11] = target: T3, Glutamate [NMDA] receptor (Homo sapiens) (UniProt Q05586+Q12879+Q13224+O15399+O60391+Q14957+Q8TCU5); assay: Inhibition of NMDA receptor phencyclidine binding site (unknown origin) at 10 uM relative to control; format: protein-complex assay
[12] = target: hERG (KCNH2) (Homo sapiens, UniProt Q12809); assay: Inhibition of human ERG at 33 uM relative to control
[13] = target: T4, G protein-activated inward rectifier potassium channel 4 (Homo sapiens, UniProt P48544); assay: Inhibition of Kir3.4 (unknown origin)
T4 sequence (P48544 whole entry): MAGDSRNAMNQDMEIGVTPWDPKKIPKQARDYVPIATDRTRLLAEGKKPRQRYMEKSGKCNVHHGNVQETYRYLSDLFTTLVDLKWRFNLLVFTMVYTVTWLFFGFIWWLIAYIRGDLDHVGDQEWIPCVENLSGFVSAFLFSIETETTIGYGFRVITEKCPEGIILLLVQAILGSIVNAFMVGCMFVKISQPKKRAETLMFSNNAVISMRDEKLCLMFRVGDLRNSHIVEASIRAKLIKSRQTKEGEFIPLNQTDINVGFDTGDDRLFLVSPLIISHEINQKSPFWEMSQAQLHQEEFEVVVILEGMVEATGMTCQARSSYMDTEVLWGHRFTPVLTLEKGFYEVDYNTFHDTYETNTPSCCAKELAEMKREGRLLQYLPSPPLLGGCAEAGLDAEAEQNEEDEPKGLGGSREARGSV

[14] = target: Voltage-gated inwardly rectifying potassium channel KCNH2 (Homo sapiens, UniProt Q12809); assay: Inhibition of human ERG
[15] = target: T3, Glutamate [NMDA] receptor (Homo sapiens); assay: Inhibition of NMDA receptor glycine binding site (unknown origin) at 10 uM relative to control; format: protein-complex assay
[16] = target: T5, A-type voltage-gated potassium channel KCND3 (Homo sapiens, UniProt Q9UK17); assay: Inhibition of Kv4.3 (unknown origin)
T5 sequence (Q9UK17 whole entry): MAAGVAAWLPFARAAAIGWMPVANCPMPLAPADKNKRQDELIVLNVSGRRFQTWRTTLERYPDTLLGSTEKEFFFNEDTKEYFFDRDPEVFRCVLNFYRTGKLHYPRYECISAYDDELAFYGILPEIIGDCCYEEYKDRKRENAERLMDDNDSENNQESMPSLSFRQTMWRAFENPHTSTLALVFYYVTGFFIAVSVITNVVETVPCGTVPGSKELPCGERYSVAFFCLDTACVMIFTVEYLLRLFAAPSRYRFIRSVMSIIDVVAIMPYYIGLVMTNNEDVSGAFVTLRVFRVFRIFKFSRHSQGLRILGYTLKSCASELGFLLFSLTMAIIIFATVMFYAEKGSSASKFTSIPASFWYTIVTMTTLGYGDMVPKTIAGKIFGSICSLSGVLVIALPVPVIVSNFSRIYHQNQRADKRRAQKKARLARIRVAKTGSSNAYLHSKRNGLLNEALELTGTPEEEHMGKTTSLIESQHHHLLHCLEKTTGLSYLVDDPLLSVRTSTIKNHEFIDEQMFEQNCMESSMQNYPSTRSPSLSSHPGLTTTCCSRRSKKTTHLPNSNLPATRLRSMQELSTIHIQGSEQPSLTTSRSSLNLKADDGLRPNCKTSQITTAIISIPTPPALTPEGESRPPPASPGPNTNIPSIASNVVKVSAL

[17] = test system: Oryctolagus cuniculus; assay: Antiarrhythmic activity in iv dosed anesthetized rabbit assessed as free compound plasma exposure which prolongs the right atrial effective refractory period by 20 milliseconds measured after 20 mins by electrophysiological analysis; format: functional
How it was run: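 Anesthetized rabbits received increasing intravenous infusions of test compound. Right atrial effective refractory period was measured 20 min after each dose. Value is the free plasma exposure giving a 20 ms RAERP prolongation.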

[18] = target: Sodium channel protein type 5 subunit alpha (Homo sapiens, UniProt Q14524); assay: Inhibition of Nav1.5 (unknown origin)
[19] = Stability in human liver microsomes assessed as formation of iminium ions; format: ADME, Microsome
[20] = Lipophilicity, log D of the compound by chromatographic method; format: physicochemical
How it was run: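 Lipophilicity (log D) measured by a chromatographic method.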

[21] = Intrinsic clearance in human liver microsomes; format: ADME, Microsome; settings: read-out: CLH
[22] = target: Cytochrome P450 3A4 (Homo sapiens, UniProt P08684); assay: Drug metabolism in human hepatocytes assessed as CYP3A4-mediated drug metabolism; format: ADME, cell-based
[23] = target: Cytochrome P450 2D6 (Homo sapiens, UniProt P10635); assay: Inhibition of CYP2D6 (unknown origin); format: ADME
[24] = Dissociation constant, pKa of the compound; format: physicochemical
[25] = Cardiotoxicity in dog assessed as blockade of sodium channel by measuring changes in ECG at higher dose; format: toxicity, Canis lupus familiaris; settings: in vivo

T1 sequence (P22460 whole entry): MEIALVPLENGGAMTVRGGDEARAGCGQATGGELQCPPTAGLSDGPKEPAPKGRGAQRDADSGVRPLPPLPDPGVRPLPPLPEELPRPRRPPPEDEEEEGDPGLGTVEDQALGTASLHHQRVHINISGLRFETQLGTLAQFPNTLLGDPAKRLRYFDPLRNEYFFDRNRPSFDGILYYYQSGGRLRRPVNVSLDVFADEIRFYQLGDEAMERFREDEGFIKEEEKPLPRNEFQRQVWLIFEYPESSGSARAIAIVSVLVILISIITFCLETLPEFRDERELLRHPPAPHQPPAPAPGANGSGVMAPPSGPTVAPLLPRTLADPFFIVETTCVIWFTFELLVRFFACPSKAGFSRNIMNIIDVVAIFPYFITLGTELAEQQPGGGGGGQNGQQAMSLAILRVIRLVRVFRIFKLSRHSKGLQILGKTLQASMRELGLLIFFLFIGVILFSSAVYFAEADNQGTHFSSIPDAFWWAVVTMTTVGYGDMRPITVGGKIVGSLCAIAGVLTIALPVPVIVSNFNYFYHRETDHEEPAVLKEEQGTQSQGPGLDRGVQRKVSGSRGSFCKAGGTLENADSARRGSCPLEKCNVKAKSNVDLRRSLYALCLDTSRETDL
Cytochrome P450 2D6, sequence (P10635 whole entry): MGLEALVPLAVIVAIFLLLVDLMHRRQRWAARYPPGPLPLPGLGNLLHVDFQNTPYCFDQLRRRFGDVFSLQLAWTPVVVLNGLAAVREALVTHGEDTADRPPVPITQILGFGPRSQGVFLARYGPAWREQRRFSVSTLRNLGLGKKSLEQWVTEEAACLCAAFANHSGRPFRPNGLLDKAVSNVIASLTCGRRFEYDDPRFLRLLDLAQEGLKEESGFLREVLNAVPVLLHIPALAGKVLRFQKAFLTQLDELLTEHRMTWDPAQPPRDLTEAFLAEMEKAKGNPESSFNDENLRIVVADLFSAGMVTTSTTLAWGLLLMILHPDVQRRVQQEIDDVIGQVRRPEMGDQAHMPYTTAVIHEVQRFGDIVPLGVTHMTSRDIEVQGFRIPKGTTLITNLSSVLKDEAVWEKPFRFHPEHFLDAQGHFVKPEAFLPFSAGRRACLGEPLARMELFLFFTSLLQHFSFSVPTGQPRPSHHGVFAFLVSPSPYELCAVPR
Voltage-gated inwardly rectifying potassium channel KCNH2, sequence (Q12809 whole entry): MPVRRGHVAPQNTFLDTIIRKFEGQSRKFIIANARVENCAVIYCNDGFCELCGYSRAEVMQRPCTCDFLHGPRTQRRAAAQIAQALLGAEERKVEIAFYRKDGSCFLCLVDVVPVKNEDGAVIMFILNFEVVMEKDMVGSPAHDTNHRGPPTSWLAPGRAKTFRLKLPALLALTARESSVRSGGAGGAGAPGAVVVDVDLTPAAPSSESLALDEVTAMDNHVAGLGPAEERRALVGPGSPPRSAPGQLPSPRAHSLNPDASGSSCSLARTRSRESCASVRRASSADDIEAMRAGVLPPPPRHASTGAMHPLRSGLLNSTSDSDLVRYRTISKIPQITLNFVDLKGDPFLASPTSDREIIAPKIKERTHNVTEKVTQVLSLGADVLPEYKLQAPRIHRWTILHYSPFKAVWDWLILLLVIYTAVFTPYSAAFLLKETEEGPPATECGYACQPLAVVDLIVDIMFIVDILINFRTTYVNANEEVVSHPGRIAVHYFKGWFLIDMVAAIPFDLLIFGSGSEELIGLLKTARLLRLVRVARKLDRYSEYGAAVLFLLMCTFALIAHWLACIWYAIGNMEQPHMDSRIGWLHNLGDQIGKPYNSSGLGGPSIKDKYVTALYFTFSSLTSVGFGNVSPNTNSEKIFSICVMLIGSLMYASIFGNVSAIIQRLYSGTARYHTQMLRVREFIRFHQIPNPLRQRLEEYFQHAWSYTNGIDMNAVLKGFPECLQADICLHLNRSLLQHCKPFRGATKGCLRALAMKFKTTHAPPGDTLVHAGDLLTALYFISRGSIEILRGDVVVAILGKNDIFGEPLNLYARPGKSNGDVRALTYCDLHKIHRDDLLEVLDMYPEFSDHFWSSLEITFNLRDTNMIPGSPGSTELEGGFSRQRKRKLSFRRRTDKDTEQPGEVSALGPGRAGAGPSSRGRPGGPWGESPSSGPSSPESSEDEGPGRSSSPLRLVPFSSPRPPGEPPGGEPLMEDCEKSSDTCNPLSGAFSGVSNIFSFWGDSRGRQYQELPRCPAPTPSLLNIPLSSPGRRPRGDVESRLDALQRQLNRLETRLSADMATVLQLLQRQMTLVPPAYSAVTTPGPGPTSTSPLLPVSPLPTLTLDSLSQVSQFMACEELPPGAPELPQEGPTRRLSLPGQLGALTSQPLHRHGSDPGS
Cytochrome P450 3A4, sequence (P08684 whole entry): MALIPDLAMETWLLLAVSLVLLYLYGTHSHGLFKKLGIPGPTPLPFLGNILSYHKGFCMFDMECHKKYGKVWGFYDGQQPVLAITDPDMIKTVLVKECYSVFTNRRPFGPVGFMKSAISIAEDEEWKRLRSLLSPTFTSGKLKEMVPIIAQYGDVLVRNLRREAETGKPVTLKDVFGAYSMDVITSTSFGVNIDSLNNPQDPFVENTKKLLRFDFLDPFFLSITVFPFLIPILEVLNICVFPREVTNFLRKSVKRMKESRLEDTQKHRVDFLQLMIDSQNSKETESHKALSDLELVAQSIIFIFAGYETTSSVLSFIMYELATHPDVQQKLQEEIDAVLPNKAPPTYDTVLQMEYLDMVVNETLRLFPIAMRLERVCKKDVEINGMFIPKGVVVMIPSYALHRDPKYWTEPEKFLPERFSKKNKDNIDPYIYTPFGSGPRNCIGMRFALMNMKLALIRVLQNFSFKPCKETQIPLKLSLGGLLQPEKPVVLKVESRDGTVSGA
Sodium channel protein type 5 subunit alpha, sequence (Q14524 whole entry): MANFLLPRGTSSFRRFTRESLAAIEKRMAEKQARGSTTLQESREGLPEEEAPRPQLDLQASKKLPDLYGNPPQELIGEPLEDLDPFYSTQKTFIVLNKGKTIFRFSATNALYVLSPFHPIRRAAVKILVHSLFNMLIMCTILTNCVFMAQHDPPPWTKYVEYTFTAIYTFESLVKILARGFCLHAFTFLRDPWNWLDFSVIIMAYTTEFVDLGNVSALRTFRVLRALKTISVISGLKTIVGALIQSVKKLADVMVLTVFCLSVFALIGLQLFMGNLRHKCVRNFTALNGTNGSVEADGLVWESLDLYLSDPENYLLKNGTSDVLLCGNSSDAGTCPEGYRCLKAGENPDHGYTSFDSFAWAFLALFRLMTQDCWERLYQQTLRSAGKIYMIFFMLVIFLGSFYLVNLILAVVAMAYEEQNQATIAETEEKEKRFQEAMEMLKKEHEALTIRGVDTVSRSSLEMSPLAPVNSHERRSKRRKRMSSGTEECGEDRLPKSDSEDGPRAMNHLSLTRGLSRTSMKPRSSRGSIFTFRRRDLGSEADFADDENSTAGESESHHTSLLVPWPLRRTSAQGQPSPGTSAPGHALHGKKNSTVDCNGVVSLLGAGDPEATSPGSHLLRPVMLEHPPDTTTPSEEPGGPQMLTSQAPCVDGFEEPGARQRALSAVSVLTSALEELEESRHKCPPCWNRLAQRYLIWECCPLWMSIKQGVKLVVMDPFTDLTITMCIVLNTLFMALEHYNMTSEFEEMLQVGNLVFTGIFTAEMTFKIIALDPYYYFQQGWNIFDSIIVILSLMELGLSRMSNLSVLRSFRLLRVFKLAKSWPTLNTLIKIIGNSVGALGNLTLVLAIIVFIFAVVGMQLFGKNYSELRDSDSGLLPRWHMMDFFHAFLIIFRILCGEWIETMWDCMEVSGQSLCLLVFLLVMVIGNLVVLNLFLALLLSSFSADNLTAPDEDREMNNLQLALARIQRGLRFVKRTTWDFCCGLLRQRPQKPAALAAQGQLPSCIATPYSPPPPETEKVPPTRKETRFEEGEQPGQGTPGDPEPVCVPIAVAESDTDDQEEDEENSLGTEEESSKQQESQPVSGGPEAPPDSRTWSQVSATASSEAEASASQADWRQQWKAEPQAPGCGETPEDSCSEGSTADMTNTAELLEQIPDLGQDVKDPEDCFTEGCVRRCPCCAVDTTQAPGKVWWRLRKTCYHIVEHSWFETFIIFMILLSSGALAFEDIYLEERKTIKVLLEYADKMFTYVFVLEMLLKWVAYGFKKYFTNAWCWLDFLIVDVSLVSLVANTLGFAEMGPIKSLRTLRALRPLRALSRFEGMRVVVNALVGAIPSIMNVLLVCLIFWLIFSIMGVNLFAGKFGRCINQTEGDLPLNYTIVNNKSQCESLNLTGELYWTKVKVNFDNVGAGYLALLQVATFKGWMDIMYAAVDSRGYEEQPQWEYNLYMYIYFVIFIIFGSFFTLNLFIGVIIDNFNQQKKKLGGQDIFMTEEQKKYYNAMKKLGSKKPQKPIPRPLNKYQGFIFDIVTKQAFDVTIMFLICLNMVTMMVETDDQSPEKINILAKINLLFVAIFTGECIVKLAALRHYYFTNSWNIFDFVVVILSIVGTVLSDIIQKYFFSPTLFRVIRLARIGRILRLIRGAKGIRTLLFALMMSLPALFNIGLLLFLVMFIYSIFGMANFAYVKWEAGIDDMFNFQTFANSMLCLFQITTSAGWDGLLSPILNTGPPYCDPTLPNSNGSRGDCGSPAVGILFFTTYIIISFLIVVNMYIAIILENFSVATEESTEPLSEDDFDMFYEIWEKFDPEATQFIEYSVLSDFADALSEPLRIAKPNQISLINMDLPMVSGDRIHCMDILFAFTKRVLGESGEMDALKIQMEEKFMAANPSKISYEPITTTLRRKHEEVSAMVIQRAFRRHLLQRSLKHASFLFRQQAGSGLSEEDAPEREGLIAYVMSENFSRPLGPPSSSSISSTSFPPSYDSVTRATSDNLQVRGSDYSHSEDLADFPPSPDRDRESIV

Row | SMILES | dose excreted [1] [%] | IC50 [2] [µM] | CL renal [3] [mL/min/kg] | clearance [4] [mL/min/kg] | IC50 [6] [µM] | chromatographic logD [20] | microsomal CLint [21] [µL/min/mg] | Drug metabolism [22] | also measured
1 | COCCN(C[C@H](C)O)[C@H](c1ccccn1)[C@@H](c1ccccn1)N1C2CCC1CC(OC)C2 (stereo not given in full) | 28 | 5.6 | 7.1 | 25 |  |  |  |  | 
2 | CCCN(CCC)[C@H](c1ccccn1)[C@@H](c1ccccn1)N(CCC)C[C@H](O)CO | 5.1 | 1.7 | 0.19 | 6.1 | > 33 |  |  |  | IC50 [5]: 0.06 µM; Cp(f) [7]: 0.48 µM; IC50 [8]: 4.1 µM; Drug uptake(free) [9]: 4%; IC50 [10]: > 33 µM; inhibition [11]: 14%; inhibition at 33 µM [12]: 37%; IC50 [13]: 4.1 µM; IC50 [14]: > 33 µM; inhibition [15]: 13%; IC50 [16]: 11 µM; Cp(f) [17]: 0.15 µM; IC50 [18]: 19 µM
3 | CCCN(CC)[C@H](c1ccccn1)[C@@H](c1ccccn1)N(CC)CCC | 6.9 | 3.2 | 0.7 | 16 | 60 | 3.3 | 23 | Metabolite_Detected | Stability [19]: Stable; IC50 [14]: > 33 µM; IC50 [23]: 5.4 µM
4 | CCCN(CC)[C@@H](c1ccccn1)[C@H](c1cccc(C#N)c1)N(CCOC)C[C@@H](C)CO | 4.7 | 7.3 | 1.8 | 37 |  |  |  |  | IC50 [5]: 0.26 µM
5 | c1ccc([C@H]([C@H](c2ccccn2)N2CCCCC2)N2CCCCC2)nc1 |  | 1.4 |  |  |  | 4.6 | 412 | Metabolite_Detected | pKa [24]: 8.7
6 | c1ccc([C@H]([C@@H](c2ccccc2)N2CCCCC2)N2CCCCC2)cc1 |  | 0.41 |  |  | 1.4 | 4 | 14 | Metabolite_Detected | Stability [19]: Unstable; IC50 [14]: > 33 µM; IC50 [23]: 0.13 µM
7 | CCCN(C[C@H](C)O)[C@H](c1ccccn1)[C@@H](c1ccccn1)N1C2CCCC1CC2 | 12 | 3.4 | 0.3 | 3 |  |  |  |  | Activity [25]: Toxic; Cp(f) [17]: 0.057 µM
8 | CCCN(CC)[C@H](c1ccccn1)[C@@H](c1cccc(C#N)c1)N(CCOC)C[C@H](C)CO | 4.4 | 4.8 | 2.1 | 44 |  |  |  |  | IC50 [5]: 0.39 µM
9 | CCCN(CCC)[C@H](c1ccccn1)[C@@H](c1ccccn1)N(C[C@@H](C)O)C[C@@H](C)O | 19 | 2.1 | 5.5 | 16 |  |  |  |  | Cp(f) [17]: 0.29 µM

The remaining molecules from weak to strong by IC50 [2], led by results:

Row | dose excreted [1] [%] | IC50 [2] [µM] | CL renal [3] [mL/min/kg] | clearance [4] [mL/min/kg] | IC50 [6] [µM] | chromatographic logD [20] | microsomal CLint [21] [µL/min/mg] | Drug metabolism [22] | SMILES | also measured
10 | 11 | 10 | 2.7 | 25 |  |  |  |  | CCCN(CC)[C@H](c1ccccn1)[C@@H](c1ccccn1)N(CCOC)C[C@H](C)CO | 
11 |  | 4.8 |  |  |  | 2.2 | < 5 | Metabolite_Detected | c1ccc([C@@H]([C@H](c2ccccn2)N2CCCCC2)N2CCCCC2)nc1 | pKa [24]: 10.4
12 | 11 | 2.7 | 2.5 | 21 |  |  |  |  | CCCN(CCC)[C@H](c1ccccn1)[C@@H](c1ccccn1)N(CCOC)C[C@H](C)O | Cp(f) [17]: 0.22 µM
13 |  | 2.2 |  |  | 17 | 2.2 | < 5 | Metabolite_Detected | c1ccc([C@H]([C@@H](c2ccccn2)N2CCCCC2)N2CCCCC2)nc1 | pKa [24]: 10.4; IC50 [14]: > 33 µM; IC50 [23]: > 20 µM
14 |  | 0.22 |  |  | > 33 | 4.6 | 58 | Metabolite_Detected | CCCN(CCC)[C@H](c1ccccn1)[C@@H](c1ccccn1)N(CCC)CCC | IC50 [23]: > 20 µM
